ChEMBL document CHEMBL4373727, “Thienopyrimidinone Derivatives That Inhibit Bacterial tRNA (Guanine37-N1)-Methyltransferase (TrmD) by Restructuring the Active Site with a Tyrosine-Flipping Mechanism” (J Med Chem, 2019)
Activity calls are given as the source filed them. Unless noted, no cut-off for these calls is given here.

What was measured:
[1] = target: T1, tRNA (guanine-N(1)-)-methyltransferase (Pseudomonas aeruginosa (strain ATCC 15692 / DSM 22644 / CIP 104116 / JCM14847 / LMG 12228 / 1C / PRS 101 / PAO1), UniProt Q9HXQ1); test: Inhibition of Pseudomonas aeruginosa tRNA (guanine(37)-N1)-methyltransferase (Leu5 to Asp25 residues) expressed in Escherichia coli BL21 (DE3) Rosetta T1R cells assessed as reduction in S-adenosyl-L-homocysteine production preincubated for 15 mins followed by 1.5 uM of tRNALeu(CAG) substrate and SAM addition and measured after 45 mins by MTase-Glo assay
T1 sequence (Q9HXQ1 whole entry): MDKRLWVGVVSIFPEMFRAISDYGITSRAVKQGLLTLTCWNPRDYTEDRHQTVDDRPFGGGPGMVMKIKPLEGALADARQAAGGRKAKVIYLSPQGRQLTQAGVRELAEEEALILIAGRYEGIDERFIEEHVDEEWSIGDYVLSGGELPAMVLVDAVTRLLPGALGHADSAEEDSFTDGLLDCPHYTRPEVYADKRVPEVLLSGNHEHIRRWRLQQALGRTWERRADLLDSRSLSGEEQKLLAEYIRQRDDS
Summary of the method: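 MTase-Glo luminescence assay. 8 nM TrmD preincubated 15 min at ambient temperature with serially diluted inhibitor (0–500 μM) in 50 mM Tris-HCl pH 8.0, 80 mM NaCl, 1 mM MgCl2, 0.5 mM DTT, 0.01% Triton X-100. Reaction with 2 μM SAM and tRNALeu(CAG), 45 min at 37 °C. Detection 30 min in the dark, SAH read against a standard curve. IC50 by nonlinear regression. Two independent experiments in duplicate.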

Staphylococcus aureus [2] = test: Antibacterial activity against methicillin-resistant Staphylococcus aureus ATCC 43300 at 100 uM incubated for 24 hrs; format: functional, organism-based
Summary of the method: (§1)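 Single-concentration growth screen: 100 μM test compound with log-phase bacteria at about 5×10^5 cells/mL. Incubation 24 h at 37 °C. Growth read by OD600 and given as percent of untreated control. MRSA was grown in cation-adjusted Mueller–Hinton broth. M. smegmatis was grown in complete Middlebrook 7H9. Ampicillin and kanamycin served as positive controls.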

Enterococcus faecalis [3] = test: Antibacterial activity against Enterococcus faecalis ATCC 51299 at 100 uM incubated for 24 hrs; format: functional, organism-based
Summary of the method: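 Single-concentration screen in brain heart infusion broth. Log-phase cells at ~5×10^5 cells/mL were grown with 100 μM compound for 24 h at 37 °C. Growth was read as OD600 and expressed as a percentage of untreated wells. DMSO and blank controls were included.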

Streptococcus pneumoniae [4] = test: Antibacterial activity against Streptococcus pneumoniae ATCC 49619 at 100 uM incubated for 24 hrs; format: functional, organism-based
Summary of the method: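 Single 100 μM screen in MH medium with 3% defibrinated sheep blood at 37 °C under 5% CO2, ~5×10^5 cells/mL, 24 h.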

[5] = test system: Mycolicibacterium smegmatis; test: Antibacterial activity against Mycolicibacterium smegmatis MC2 155 at 100 uM incubated for 24 hrs; format: functional, organism-based; summary of the method: as §1
[6] = test system: Mycobacterium tuberculosis; test: Antibacterial activity against Mycobacterium tuberculosis ATCC 27294 at 100 uM incubated for 7 days; format: functional, organism-based
Pseudomonas aeruginosa = test: Antibacterial activity against Pseudomonas aeruginosa PA14 incubated for 24 hrs by serial broth microdilution method; format: functional, organism-based
Summary of the method: (§2)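 Log-phase cultures from four colonies grown overnight at 37 °C, inoculated at ~5×10^5 cells/mL in cation-adjusted Mueller–Hinton broth with serially diluted compound. Grown 24 h at 37 °C, then OD600 read. MIC50/MIC90 are the concentrations giving 50%/90% growth inhibition relative to drug-free controls. Two independent experiments in duplicate.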

Acinetobacter baumannii = test: Antibacterial activity against Acinetobacter baumannii ATCC 17961 incubated for 24 hrs by serial broth microdilution method; format: functional; summary of the method: as §2
Klebsiella pneumoniae = test: Antibacterial activity against Klebsiella pneumoniae ATCC 13883 incubated for 24 hrs by serial broth microdilution method; format: functional, organism-based; summary of the method: as §2
Salmonella enteritidis = test: Antibacterial activity against Salmonella enteritidis ATCC 13076 incubated for 24 hrs by serial broth microdilution method; format: functional; details: Salmonella enterica subsp. enterica serovar Enteritidis; summary of the method: as §2
Escherichia coli = test: Antibacterial activity against Escherichia coli BW25113 incubated for 24 hrs by serial broth microdilution method; format: functional, organism-based; summary of the method: as §2
Staphylococcus aureus [7] = test: Antibacterial activity against methicillin-resistant Staphylococcus aureus ATCC 43300 incubated for 24 hrs by serial broth microdilution method; format: functional
Summary of the method: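 Growth read by OD600. MRSA in cation-adjusted Mueller–Hinton broth, M. smegmatis in complete 7H9. MIC50 and MIC90 are 50% and 90% growth inhibition versus drug-free controls. Two independent experiments, each in duplicate.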

Enterococcus faecalis [8] = test: Antibacterial activity against Enterococcus faecalis ATCC 51299 incubated for 24 hrs by serial broth microdilution method; format: functional, organism-based
Summary of the method: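 Broth microdilution in brain heart infusion broth, ~5×10^5 cells/mL log-phase inoculum, serial compound dilutions, 24 h at 37 °C, OD600 read-out. MIC50/MIC90 are the concentrations giving 50%/90% growth inhibition relative to drug-free controls. Two independent experiments in duplicate.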

Streptococcus pneumoniae [9] = test: Antibacterial activity against Streptococcus pneumoniae ATCC 49619 incubated for 24 hrs by serial broth microdilution method; format: functional
Summary of the method: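 Cultured in MH medium plus 3% defibrinated sheep blood at 37 °C, 5% CO2. Log-phase inoculum ~5×10^5 cells/mL was exposed to serial compound dilutions for 24 h. MIC50/MIC90 are relative to drug-free controls. Two independent experiments in duplicate.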

Erythrocyte = test: Hemolytic activity in human RBC at 100 uM measured after 1 hr; format: ADME, cell-based
Summary of the method: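 Fresh human RBCs were PBS-washed and resuspended to OD600 24, then mixed 1:1 by volume with compound serially diluted in PBS. Incubated 1 h at 37 °C without shaking and centrifuged at 1000g for 15 min. Triton X-100 served as positive control. Run in triplicate.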

[10] = target: T2, tRNA (guanine-N(1)-)-methyltransferase (Pseudomonas aeruginosa (strain ATCC 15692 / DSM 22644 / CIP 104116 / JCM14847 / LMG 12228 / 1C / PRS 101 / PAO1)) (UniProt Q9HXQ1); test: Binding affinity to Pseudomonas aeruginosa tRNA (guanine(37)-N1)-methyltransferase (Leu5 to Asp25 residues) expressed in Escherichia coli BL21 (DE3) Rosetta T1R cells assessed as thermal stabilization of protein by measuring change in melting temperature at 0.1 mM by SYPRO orange based thermal shift assay
T2 sequence (whole entry): T1 sequence (Q9HXQ1 whole entry)
Summary of the method: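 Thermal shift: 4 μM TrmD with 5× SYPRO Orange and ligand in 50 mM Tris-HCl pH 8, 150 mM NaCl, 1 mM MgCl2, 1 mM DTT, 0.05% Tween-20. Buffer-only control. Heated from 25 to 95 °C in a real-time PCR instrument, and Tm taken as the unfolding midpoint. Ligand levels: SAH 2 mM, inhibitors 0.1 mM.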

| SMILES | IC50 [1] [nM] | Activity (Staphylococcus aureus [2]) | Activity (Enterococcus faecalis [3]) | Activity (Streptococcus pneumoniae [4]) | Activity [5] | Activity [6] | Activity (Pseudomonas aeruginosa) | Activity (Acinetobacter baumannii) | Activity (Klebsiella pneumoniae) | Activity (Salmonella enteritidis) | Activity (Escherichia coli) | Activity (Staphylococcus aureus [7]) | Activity (Enterococcus faecalis [8]) | Activity (Streptococcus pneumoniae [9]) | Activity (Erythrocyte) | ΔTm [10] [°C] |
| --- | --- | --- | --- | --- | --- | --- | --- | --- | --- | --- | --- | --- | --- | --- | --- | --- |
| Cl.NCCOCCOCCNCc1ccc(CNC(=O)c2csc3nc[nH]c(=O)c23)cc1 | 450 | inactive | inactive | inactive | inactive | inactive | inactive | inactive | inactive | inactive | inactive | inactive | inactive | inactive | Non-Toxic |  |
| CCCCCNCc1ccc(CNC(=O)c2csc3nc[nH]c(=O)c23)cc1 | 85 | inactive | inactive | inactive | inactive | inactive |  |  |  |  |  |  |  |  | Non-Toxic |  |
| Cl.NCCCCNCc1ccc(CNC(=O)c2csc3nc[nH]c(=O)c23)cc1 | 80 | inactive | inactive | inactive | inactive | inactive | inactive | inactive | inactive | inactive | inactive | inactive | inactive | inactive | Non-Toxic |  |
| CCN(Cc1ccc(CNC(=O)c2csc3nc[nH]c(=O)c23)cc1)C1CCCCC1 | 490 | inactive | inactive | inactive | inactive | inactive |  |  |  |  |  |  |  |  | Non-Toxic |  |
| O=C(NCc1ccc(CN2CCCCC2)cc1)c1csc2nc[nH]c(=O)c12 | 1100 | inactive | inactive | inactive | inactive | inactive |  |  |  |  |  |  |  |  | Non-Toxic |  |
| O=C(NCc1ccc(CNCc2ccccc2)cc1)c1csc2nc[nH]c(=O)c12 | 130 | inactive | inactive | inactive | inactive | inactive |  |  |  |  |  |  |  |  | Non-Toxic |  |
| Cl.NCCCCCNCc1ccc(CNC(=O)c2csc3nc[nH]c(=O)c23)cc1 | 110 | inactive | inactive | inactive | inactive | inactive | inactive | inactive | inactive | inactive | inactive | inactive | inactive | inactive | Non-Toxic |  |
| O=C(NCc1ccc(CN2CCOCC2)cc1)c1csc2nc[nH]c(=O)c12 | 3000 | inactive | inactive | inactive | inactive | inactive |  |  |  |  |  |  |  |  | Non-Toxic |  |
| CCN(CC)Cc1ccc(CNC(=O)c2csc3nc[nH]c(=O)c23)cc1 | 730 | inactive | inactive | inactive | inactive | inactive |  |  |  |  |  |  |  |  | Non-Toxic |  |
| O=C(NCc1ccc(CNC23CC4CC(CC(C4)C2)C3)cc1)c1csc2nc[nH]c(=O)c12 | 720 | inactive | inactive | inactive | inactive | inactive |  |  |  |  |  |  |  |  | Non-Toxic |  |
| CCCCCCCCNCc1ccc(CNC(=O)c2csc3ncnc(OCc4ccc(N=[N+]=[N-])cc4)c23)cc1 | 1800 |  |  |  |  |  |  |  |  |  |  |  |  |  |  | 1 to 2 |
| CCOCCOCCNCc1ccc(CNC(=O)c2csc3nc[nH]c(=O)c23)cc1 | 210 | inactive | inactive | inactive | inactive | inactive |  |  |  |  |  |  |  |  |  |  |
| O=C(NCc1ccc(CNCCOCCO)cc1)c1csc2nc[nH]c(=O)c12 | 110 | inactive | inactive | inactive | inactive | inactive |  |  |  |  |  |  |  |  | Non-Toxic |  |
| O=C(NCc1ccc(CNC2CCCCC2)cc1)c1csc2nc[nH]c(=O)c12 | 790 | inactive | inactive | inactive | inactive | inactive |  |  |  |  |  |  |  |  | Non-Toxic |  |
| CCCCCCCCN(Cc1ccccc1)Cc1ccc(CNC(=O)c2csc3nc[nH]c(=O)c23)cc1 | 12000 | inactive | inactive | inactive | inactive | inactive |  |  |  |  |  |  |  |  | Non-Toxic |  |
| CCN(Cc1ccccc1)Cc1ccc(CNC(=O)c2csc3nc[nH]c(=O)c23)cc1 | 2200 | inactive | inactive | inactive | inactive | inactive |  |  |  |  |  |  |  |  | Non-Toxic |  |
| CCCCCCCCN(CC)Cc1ccc(CNC(=O)c2csc3nc[nH]c(=O)c23)cc1 | 370 | inactive | inactive | inactive | inactive | inactive |  |  |  |  |  |  |  |  |  |  |
| CCCCNCc1ccc(CNC(=O)c2csc3nc[nH]c(=O)c23)cc1 | 150 | inactive | inactive | inactive | inactive | inactive |  |  |  |  |  |  |  |  | Non-Toxic |  |
| CCCCCCN(Cc1ccccc1)Cc1ccc(CNC(=O)c2csc3nc[nH]c(=O)c23)cc1 | 2200 | inactive | inactive | inactive | inactive | inactive |  |  |  |  |  |  |  |  |  |  |
